Source: PubChem (several laboratories)
T cruzi inh = inhibitors of intracellular T. cruzi growth, primary screen, luminescence, NIH3T3 host cells; T. cruzi beta-gal in NIH3T3, 90 h; inhibition, % (test concentration not listed); 300,000 compounds, 1.4% hits;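 active = mean inhibition across valid replicates above about 55%, limit read from the data; inconclusive = mean below that limit but half or more replicates reach it; inactive = mean below it, under half of replicates reach it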;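 note: signal also drops with host cell toxicity which is not excluded here; 0% = plate median of DMSO wells and 100% = zero luminescence signal; higher percent means less beta-gal luminescence so fewer parasites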
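Incubation – ≥90 h infection period, 3 h prior cell attachment · System – NIH/3T3 fibroblasts plus reporter T. cruzi · Doses – compound pinned at 50 nL/well, DMSO · Read-out basis – percent inhibition of parasite-derived β-gal signal · Signal – luminescent β-galactosidase signal after 60 min lysis · Also added – 5000 T. cruzi trypomastigotes/well · Medium – Low-serum DMEM with 2% FBS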
HSF-1 act = HSF-1 activators, primary screen, NIH3T3-HGL cells, MG132 stress, luminescence, single point; NIH3T3-HGL HSF-1 luciferase reporter, 8 h; 100% = twice DMSO control signal; activation, % at 9 µM; 300,000 compounds, 1.7% hits; AID 504408, 2011;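 active = mean replicate activation of at least 50% with a set share of replicates each reaching 50%; inconclusive = only one of those two conditions met; inactive = mean below 50% and too few replicates reaching it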;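 note: 0% = median of the neutral control wells and 100% = twice that signal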
Jurkat NFkB inh = inhibitors of induced NF-kB luciferase reporter, primary screen, TCR NF-kB activation inhibitor project, cell-based, luminescence, uHTS | Jurkat, PMA/ionomycin-induced NF-kB luciferase reporter | AID 435003, 2010 | 330,000 compounds, 0.53% hits | inhibition, % at 4 µM; in the data active = inhibition above about 50%
697 NFkB inh = inhibitors of PMA/ionomycin-induced NF-kB reporter, 697 cells, primary screen, B-cell NF-kB inhibitor project, cell-based, luminescence, uHTS. 697 B-cell NF-kB luciferase reporter, 16 h. inhibition, % at 4 µM. 330,000 compounds, 0.33% hits; in the data active = inhibition above about 35%
HSF1 inh = HSF1 inhibitors in luciferase reporter cells, primary screen, cell-based, NIH3T3, luminescence; activity change, negative = inhibition, % at 7.5 µM (by protocol); 300,000 compounds, 0.77% hits; AID 2098, 2009; NIH3T3-HGL HSE-luciferase, MG132-induced, luminescence 8 h; stronger effect = lower value;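 active = more than half of replicate wells show activity change below -50%, luminescence cut by over half; inconclusive = some wells, but at most half, below -50%; inactive = no replicate well below -50%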;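 note: luciferase reports HSF-1 transcriptional activity via heat shock element; 0% = median of DMSO wells and -100% = zero luminescence signal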
GPR7 antagonist = GPR7 receptor antagonists, primary screen, cell-based, fluorescence, single concentration. Neuropeptides B/W receptor type 1 (Homo sapiens), P48145. GPR7-expressing cells, fluorescence antagonist assay. 290,000 compounds, 1.1% hits. inhibition, % at 4.4 µM; in the data active = inhibition above about 16%, passing the limit was not always enough;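 note: cells stimulated with the agonist NPW; 0% = agonist with vehicle and 100% = vehicle without agonist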
Target sequence (P48145 whole entry, looked up): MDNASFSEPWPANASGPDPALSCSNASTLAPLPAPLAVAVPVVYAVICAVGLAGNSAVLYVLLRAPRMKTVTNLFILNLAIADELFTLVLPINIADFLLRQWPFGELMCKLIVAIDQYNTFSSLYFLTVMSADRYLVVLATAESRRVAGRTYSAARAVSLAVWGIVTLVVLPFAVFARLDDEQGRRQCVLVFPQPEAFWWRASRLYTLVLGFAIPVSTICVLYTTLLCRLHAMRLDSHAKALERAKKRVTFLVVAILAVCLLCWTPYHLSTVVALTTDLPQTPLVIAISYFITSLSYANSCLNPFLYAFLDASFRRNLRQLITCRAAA
* marks the source's active call; other numbers are inactive results; ? = inconclusive; . = no result shown. Compounds with a hit are over-represented: about 4.8% of the library has one in this group of screens.

SMILES	T cruzi inh	HSF-1 act	Jurkat NFkB inh	697 NFkB inh	HSF1 inh	GPR7 antagonist
Cc1ccc(NC(=O)COC(=O)C2CC3C=CC2C3)cc1S(=O)(=O)N1CCCCC1 (stereo not given)	0	63*	7	-21	33	-9
Clc1nc(-c2cccnc2)nc2scc(-c3ccccc3)c12	11	72*	-30	-74	58	5
c1ccc2c(C3=NNC(=NC4CCCCC4)SC3)c[nH]c2c1	10	18	-48	-32	13	16
CC1Cc2cc(/C(O)=C3/C(=O)C(=O)N(CCCn4ccnc4)C3c3ccc(F)cc3)ccc2O1 (stereo not given)	-5	-10	-4	-33	-6	6
COc1ccc(S(=O)(=O)Nc2ccc(F)cc2)cc1N(C)S(=O)(=O)c1ccc(Cl)cc1	?	-8	21	-8	-14	20
O=C(Nc1ccc(N2CCOCC2)cc1)c1cc(-c2ccncc2)nc2ccccc12	3	-63	9	7	-52*	-15
COc1cc(C(=O)NCCSc2ccc(F)cc2)cc(OC)c1OC	-4	66*	-7	17	16	-13
COCc1c(C#N)c(NCCc2ccc(F)cc2)nc(C)c1[N+](=O)[O-]	16	14	-10	-23	8	2
COc1cccc(NC(=S)N2CCC(c3ccc(C)cc3)C2)c1 (stereo not given)	24	-23	-19	-41	-11	-3
O=C(N/N=C/C(Br)=C/c1ccccc1)C(O)c1ccccc1 (stereo not given)	2	61*	-16	-37	52	-1
c1ccc(SCc2nc(-c3ccncc3)no2)cc1	2	73*	-47	-51	44	-10
COc1ccc(-c2cc(C(F)(F)F)n3ncc(C(=O)N(C)Cc4ccccc4)c3n2)cc1	45	-12	7	12	-5	-9
O=C(c1ccc([N+](=O)[O-])o1)N1CCN(c2nc3c(Cl)cccc3s2)CC1	59*	20	32	4	18	.
CCC(C(=O)Nc1ccc2c(c1)OCCO2)n1nnc2ccccc2c1=O (stereo not given)	-10	12	-67	-73	10	-14
CN1CCN(C(=O)c2ccc(Cn3cc(Cl)cn3)o2)CC1	-3	64*	3	4	15	-13
COc1ccc2cc(Br)ccc2c1CC(=O)NC(C)(C)C	16	15	4	-2	3	-9
O=C1CCC(=O)N1CC(=O)N1CCCc2ccccc21	3	-7	-3	5	-8	-13
Cc1cccc(OCc2cc(-c3ccccc3)no2)c1C	-12	26	-54	-50	19	-10
Cc1cccc(NC(=O)Nc2ccncc2)c1	65*	8	-17	-3	-2	-11
COc1ccc(NC(=O)c2cn(-c3ccccc3)nc2-c2cc3ccccc3o2)cc1	47	-3	-21	-19	-3	-17
O=C(CN1C(=O)COc2ccc(S(=O)(=O)N3CCCC3)cc21)NC1CC1	3	-11	-13	7	-6	4
Cc1ccc(S(=O)(=O)N2CCCCC2)cc1NC(=O)COC(=O)c1ccc2c(c1)OCO2	6	-6	2	18	2	-1
CC(C)CC(NC(=O)C1CCC(=O)N1C(=O)OCc1ccccc1)C(=O)NC(Cc1ccccc1)C(N)=O (stereo not given)	-1	-11	6	-3	-4	-13
CCN(CC)CCCNC(=O)c1ccc(OCC(=O)Nc2ccccc2C(F)(F)F)c(OC)c1	55*	-1	-25	-44	1	-11
COc1cccc(/C=C(\C#N)c2nc3ccccc3[nH]2)c1OCC(=O)O	-3	-71	-24	-54	-64*	10
SMILES	T cruzi inh	HSF-1 act	Jurkat NFkB inh	697 NFkB inh	HSF1 inh	GPR7 antagonist
c1ccc(CCc2nc(-c3ccccc3)no2)cc1	7	39	-56	-31	16	3
CC(=O)Nc1ccc(NC2=CC(=O)c3ccccc3C2=O)cc1	5	77*	-22	-47	32	-2
COc1ccccc1NC(=O)c1ccc(NC(=O)COC(=O)c2cccnc2Cl)cc1	.	.	-20	-2	.	.
O=S(=O)(NCC(c1cccnc1)N1CCN(Cc2ccccc2)CC1)c1ccc(F)cc1 (stereo not given)	47	0	-5	-8	0	-8
N#Cc1cc([N+](=O)[O-])ccc1Oc1cccc(/C=N/NC(=O)c2cccc(Cl)c2)c1	68*	-2	15	-9	11	-6
CCOC(=O)c1ccc(-c2c(-c3ccc(OC)cc3)oc(=O)c3cc(OC)c(OC)cc23)cc1F	.	.	-12	-25	.	.
O=C(O)/C=C/C(=O)c1ccc2c(c1)CCc1ccccc1-2	-19	175*	3	-54	146	.
CCC(=O)Nc1ccc2c(c1)Cc1cc(NC(=O)CC)ccc1-2	-2	13	-18	-8	6	-16
COc1ccc(NC(=O)CC2S/C(=N\c3nccs3)N(C)C2=O)cc1 (stereo not given)	-13	12	-14	-33	-3	-5
CCc1nnc(NC(=O)c2ccc(S(=O)(=O)N(C)c3ccccc3)cc2)o1	-24	-5	7	8	-8	-9
Cc1cc(OC(F)F)ccc1NC(=O)Nc1ccc([N+](=O)[O-])cc1	15	-7	-7	-3	3	41*
Cc1nnc(N/N=C/c2cccc(OCc3ccc(Cl)c(Cl)c3)c2)n1N	-1	128*	-10	-68	83	-5
Cc1cc(N2CCN(c3ccccc3)CC2)nc(NCc2ccccc2)n1	55*	-4	6	-70	5	-9
COc1ccc(/C=C/C(=O)c2ccc(OC)cc2OC)c(OC)c1	18	34	18	31	18	-7
O=C(Nc1ccccc1)c1ccc(S(=O)(=O)NCC2CCCO2)cc1 (stereo not given)	-13	18	9	4	7	5
O=C(O)c1cccc(NC(=S)NC(=O)c2ccc3ccccc3c2)c1	-15	-75	35	-36	-71*	-4
CC(C)c1ccc2oc(-c3cc(N)ccc3O)nc2c1	60*	-44	-70	-111	-41	-6
COc1ccc(C2CC(=O)N(CCCN(C)CCc3ccc(OC)c(OC)c3)C2)cc1 (stereo not given)	64*	-18	-8	-14	-13	3
CCCc1nnc(NC(=O)c2nc(S(=O)(=O)Cc3ccc(C)cc3)ncc2Cl)s1	-4	-82	11	11	-80*	13
Cc1ccc(C(=O)/C=C\C(=O)c2ccc(C)cc2)cc1	71*	294*	.	.	231	12
CCCn1cc(CN2CCC(n3nccc3NC(=O)c3ccccc3)CC2)c(C)n1	30	-6	16	3	-1	-16
